Results: ChEMBL document CHEMBL2396559, “Synthesis and preliminary biological evaluation of a compound library of triazolylcyclitols” (2013)
Active and inactive are the calls of the source. No cut-off for these calls is given here.

Experiments:
[1] = tested on: Trichophyton mentagrophytes; experiment: Antifungal activity against Trichophyton mentagrophytes ATCC 9533 assessed as growth inhibition at 10 mg/mL by bioautographic agar overlay method; format: functional, organism-based
Summary of the method: (§1)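 Samples at 10 mg/mL spotted on silica gel TLC plates, overlaid with a thin Sabouraud agar film inoculated 50:1 with fresh-culture suspension at 10^6 cells or spores/mL. Incubation time and conditions were set per fungus. Growth-free zones around spots scored qualitatively. Same plate carried DMSO 1% negative control plus amphotericin B and ketoconazol controls.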

[2] = tested on: Trichophyton rubrum; experiment: Antifungal activity against Trichophyton rubrum ATCC 28188 assessed as growth inhibition at 10 mg/mL by bioautographic agar overlay method; format: functional, organism-based; summary of the method: as §1
[3] = tested on: Nakaseomyces glabratus; experiment: Antifungal activity against Candida glabrata ATCC 15126 assessed as growth inhibition at 10 mg/mL by bioautographic agar overlay method; format: functional, organism-based; summary of the method: as §1
[4] = tested on: Candida parapsilosis; experiment: Antifungal activity against Candida parapsilosis ATCC 22919 assessed as growth inhibition at 10 mg/mL by bioautographic agar overlay method; format: functional, organism-based; summary of the method: as §1
[5] = Immunosuppressive activity against C57Bl/6 mouse splenic lymphocytes assessed as concanavalin A-induced cell proliferation at > 0.002 nM incubated for 1 hr prior to concanavalin A challenge measured after 48 hrs by resazurin reduction assay relative to control; format: functional, Splenic lymphocyte; design: scale not given: the % may be the effect or the level left
Summary of the method: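 Splenocytes from male C57Bl/6 mice were plated at 1×10^6 cells/mL, 37 °C, 5% CO2. Compounds at 0.002–200 nM were added for 1 h, then cells were incubated with or without concanavalin A (0.5 µg/mL) for 48 h. Resazurin 0.01% was added for 24 h, then OD read at 570 and 600 nm and proliferation taken as the difference. Compared with ConA plus vehicle. Three animals in triplicate.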

[6] = tested on: Candida albicans; experiment: Antifungal activity against Candida albicans ATCC 90022 assessed as growth inhibition at 10 mg/mL by bioautographic agar overlay method; format: functional, organism-based; summary of the method: as §1
[7] = tested on: Splenic lymphocyte; experiment: Immunosuppressive activity against C57Bl/6 mouse splenic lymphocytes assessed as cell viability at 200 nM after 72 hrs by MTT assay; format: functional
Summary of the method: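 Spleens from male 18-week-old C57Bl/6 mice were teased through a strainer, washed in RPMI and resuspended in RPMI with 10% FBS. Cells were counted by trypan blue and cultured in triplicate at 37 °C for 72 h with vehicle (medium, 0.1% DMSO), 10% DMSO or compound at 200 nM. MTT was added for 2 h, formazan dissolved in DMSO and read at 570 nm. Viability taken as % of vehicle after blank subtraction. Three animals.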

[8] = tested on: Cryptococcus neoformans; experiment: Antifungal activity against Cryptococcus neoformans ATCC 14116 assessed as growth inhibition at 10 mg/mL by bioautographic agar overlay method; format: functional, organism-based; summary of the method: as §1
[9] = tested on: Nannizzia gypsea; experiment: Antifungal activity against Microsporum gypseum ATCC 24102 assessed as growth inhibition at 10 mg/mL by bioautographic agar overlay method; format: functional, organism-based; summary of the method: as §1

| Structure (SMILES) | growth inhibition (GI) [1] | growth inhibition (GI) [2] | growth inhibition (GI) [3] | growth inhibition (GI) [4] | Activity [5] | growth inhibition (GI) [6] | Activity [7] | growth inhibition (GI) [8] | growth inhibition (GI) [9] |
| --- | --- | --- | --- | --- | --- | --- | --- | --- | --- |
| C#Cc1cccc(-c2cn([C@H]3C=C(Br)[C@@H](O)[C@@H](O)[C@@H]3O)nn2)c1 | inactive | inactive | inactive | inactive | <=30% | inactive | inactive | inactive | inactive |
| O[C@H]1[C@H](O)[C@H](n2cc(-c3ccc(-c4cn([C@H]5C=C(Br)[C@@H](O)[C@@H](O)[C@@H]5O)nn4)cc3)nn2)C=C(Br)[C@H]1O (mixture of isomers) | inactive | inactive | inactive | inactive | <=30% | inactive | inactive | inactive | inactive |
| O[C@H]1[C@H](O)[C@@H](n2cc(-c3ccc(-c4cn([C@H]5C=C(Br)[C@@H](O)[C@@H](O)[C@@H]5O)nn4)cc3)nn2)C=C(Br)[C@H]1O | inactive | Active | inactive | inactive | <=30% | inactive | inactive | inactive | Active |
| O[C@H]1[C@H](O)[C@H](n2cc(-c3cccc(-c4cn([C@@H]5C=C(Br)[C@@H](O)[C@@H](O)[C@@H]5O)nn4)c3)nn2)C=C(Br)[C@H]1O | inactive | inactive | inactive | inactive | <=30% | inactive | inactive | inactive | inactive |
| O[C@H]1[C@H](O)[C@@H](n2cc(-c3cccc(-c4cn([C@H]5C=C(Br)[C@@H](O)[C@@H](O)[C@@H]5O)nn4)c3)nn2)C=C(Br)[C@H]1O | inactive | inactive | inactive | inactive | <=30% | inactive | inactive | inactive | inactive |
| C#Cc1ccc(-c2cn([C@H]3C=C(Br)[C@@H](O)[C@@H](O)[C@@H]3O)nn2)cc1 | inactive | inactive | inactive | inactive | <=30% | inactive | inactive | inactive | inactive |
| C#Cc1cccc(-c2cn([C@@H]3C=C(Br)[C@@H](O)[C@@H](O)[C@@H]3O)nn2)c1 | inactive | inactive | inactive | Active | <=30% | inactive | inactive | inactive | inactive |
| O[C@H]1[C@H](O)[C@H](n2cc(-c3ccc(-c4cn([C@@H]5C=C(Br)[C@@H](O)[C@@H](O)[C@@H]5O)nn4)cc3)nn2)C=C(Br)[C@H]1O | inactive | inactive | inactive | Active | <=30% | inactive | inactive | inactive | inactive |
| C#Cc1ccc(-c2cn([C@@H]3C=C(Br)[C@@H](O)[C@@H](O)[C@@H]3O)nn2)cc1 | inactive | inactive | inactive | Active | <=30% | inactive | inactive | inactive | inactive |
| O[C@H]1[C@H](O)[C@H](n2cc(-c3cccc(-c4cn([C@H]5C=C(Br)[C@@H](O)[C@@H](O)[C@@H]5O)nn4)c3)nn2)C=C(Br)[C@H]1O (mixture of isomers) | Active | inactive | Active | inactive | <=30% | inactive | inactive | inactive | inactive |
